# A selection: hits, their analogues and other compounds. The true share with any hit is near 2.8%.
# SR-BI DiI inh: inhibitors of SR-BI mediated HDL lipid uptake, primary screen, ldlA[mSR-BI] cells, fluorescence, single point. 320,000 compounds, 0.96% hits. ldlA[mSR-BI] CHO cells, DiI-HDL uptake fluorescence, 3 h. inhibition, % at 12.5 µM;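 active = mean replicate inhibition of at least 70% and a set share of replicates each scoring 70 or more; inconclusive = meets just one of the two criteria; inactive = fails both criteria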
# CAL PDZ FP-1: untagged CAL PDZ binding inhibitors, primary screen, biochemical, fluorescence polarization, HTS; Golgi-associated PDZ and coiled-coil motif-containing protein (Homo sapiens), Q9HD26; purified CAL PDZ, TMR-peptide fluorescence polarization, 1 h; inhibition, % at 24.9 µM; 300,000 compounds, 0.92% hits;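 active = mean inhibition of at least 30% with at least half of replicates also reaching 30%; inconclusive = no clear call, values can overlap the other calls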
# CAL PDZ FP-2: CAL PDZ peptide-binding inhibitors, primary screen, biochemical, fluorescence polarization, Cer-tagged CAL PDZ, HTS; purified CAL PDZ, TMR-peptide fluorescence polarization, 1 h; 330,000 compounds, 0.02% hits; Golgi-associated PDZ and coiled-coil motif-containing protein (Homo sapiens), Q9HD26; inhibition, % at 20 µM; AID 504414, 2011;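 active = highest replicate inhibition of at least 40%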
#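 Assay system – tagged CAL PDZ protein CerCALP, purified · Timing – 1 h at RT · Compound – single point, 20 µM · Measured by – fluorescence polarization from S- and P-plane intensities, G-factor corrected · Evaluation – inhibition from polarization loss · Probe or stimulus – TMR reporter peptide T*-PRC34 · Buffer or medium – pH 7.4 phosphate-saline buffer, reducing agent, detergent, IgG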
# SR-BI DiI-HDL act: activators of SR-BI mediated DiI-HDL uptake, primary screen, ldlA[mSR-BI] CHO cells, DiI fluorescence; activation, % at 12.5 µM; 3 h; 100 = double the neutral-control signal; 320,000 compounds, 0.096% hits; AID 504775, 2011;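 active = mean replicate activation of at least 60% and every replicate at or above 60%; inconclusive = mean or all-replicate condition met, but not both; inactive = mean below 60% and not all replicates reaching 60%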
#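 Test system: SR-BI-overexpressing, LDLR-lacking CHO cells; Medium: Ham's F12 with 0.5% BSA, HEPES 25 mM, pH 7.4; Schedule: 3 h, 37 °C; Technique: bottom-read fluorescence, 550/595 nm.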
# dFosB act-1: activators of delta FosB homodimer, primary screen, biochemical, fluorescence polarization, TAMRA-CDK5 oligo, single point; Protein FosB (Mus musculus), P13346; purified delta FosB; percent of positive-control signal above neutral wells; activation, % at 25 µM; 340,000 compounds, 0.99% hits;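 active = mean activation above about 17%, with every replicate also reaching it, limit read from the data, passing the limit was not always enough; inconclusive = only one of the two conditions met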
# Target sequence (P13346 whole entry, looked up): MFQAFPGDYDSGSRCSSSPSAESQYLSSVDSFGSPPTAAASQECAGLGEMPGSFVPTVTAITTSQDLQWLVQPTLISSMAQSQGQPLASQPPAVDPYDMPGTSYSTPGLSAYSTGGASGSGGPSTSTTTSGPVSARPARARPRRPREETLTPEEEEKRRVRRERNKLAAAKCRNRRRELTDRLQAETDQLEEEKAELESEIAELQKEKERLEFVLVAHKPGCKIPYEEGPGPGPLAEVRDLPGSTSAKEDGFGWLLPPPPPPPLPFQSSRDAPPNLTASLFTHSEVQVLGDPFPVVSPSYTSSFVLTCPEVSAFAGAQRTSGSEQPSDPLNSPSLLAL
# dFosB act-2: activators of mouse delta FosB DNA binding, confirmation, biochemical, fluorescence polarization, TAMRA-CDK5 oligo, cherry-picked samples | shares compounds with dFosB act-1 | purified delta FosB; normalised: neutral wells 0, positive control 100 | activation, % at 24.9 µM | 2,400 tested, under 10 active | AID 588690, 2011;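 active = highest replicate activation at or above 34% and every replicate reaching that threshold; inconclusive = meets only one of the two criteria; inactive = meets neither criterion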;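 note: higher polarization means more probe DNA bound by delta FosB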
# A number is an active result; – = inactive; ? = inconclusive; · = no result shown.
SMILES,SR-BI DiI inh,CAL PDZ FP-1,CAL PDZ FP-2,SR-BI DiI-HDL act,dFosB act-1,dFosB act-2
CCOc1ccc(-c2c(C(=O)N/N=C/c3sccc3C)nnn2-c2nonc2N)cc1,87,–,–,–,22,–
O=C(COc1ccc([N+](=O)[O-])cc1)Nc1ccccc1C(=O)NC1CC1,–,–,–,–,26,–
Cc1ccc(S(=O)(=O)Nc2cccc(C(=O)NCc3ccc(S(N)(=O)=O)cc3)c2)cc1,·,–,–,·,–,·
CS(=O)(=O)c1ccc(-c2sc3ccccc3c2C(=O)N2CCN(c3ccc(F)cc3)CC2)cc1,–,–,–,–,–,·
CCOc1cc(N2CCOCC2)c(OCC)cc1NCC(=O)N1CCN(Cc2ccccc2)CC1,·,–,–,·,–,·
O=C(Nc1nc2c(s1)CN(Cc1ccccc1)CC2)c1cccc(S(=O)(=O)N2CCc3ccccc32)c1,–,–,–,–,74,–
O=C(Nc1ccc(OC(F)(F)F)cc1)N1CCN(c2ccnc3cc(Cl)ccc23)CC1,–,–,–,–,39,–
O=C(COC(=O)/C=C/c1ccco1)NCc1ccc(Cl)cc1Cl,–,–,–,–,–,·
CCc1nnc(NC(=O)CSc2nc(N)c(NC(=O)c3ccc(OC)cc3)c(=O)[nH]2)s1,–,–,–,–,48,–
CC(OC(=O)c1ccc(NC(=O)CC#N)cc1)C(=O)NCCC1=CCCCC1 (stereo not drawn),–,·,–,–,–,·
Cc1ccc2c(C)c(C(=O)Nc3ccc(S(N)(=O)=O)cc3)oc2c1C,–,–,–,–,48,–
COC(=O)c1c(NC(=O)CSc2ncnc3[nH]ncc23)sc2c1CCC2,–,–,–,–,28.8,–
Cc1cc(C)cc(NC(=O)CSc2nc(N)c(NC(=O)c3ccc(Br)o3)c(=O)[nH]2)c1,–,–,–,–,77,?
Cc1cc(SCC(=O)N/N=C/c2cccnc2)nc2c(C)cccc12,–,·,–,–,67,–
COc1ccc(OCCCC(=O)NNC(=O)c2ccncc2)cc1,–,–,–,–,–,·
Cc1ccc(C)c(NC(=O)CSc2nc(N)c(NC(=O)c3cccs3)c(=O)[nH]2)c1,–,–,–,–,33,–
CCC(NC(=O)c1ccccc1NC(=O)c1ccco1)C(=O)NNC(=O)c1ccc(OC)cc1 (stereo not drawn),–,–,–,–,32,–
Cc1cccc(NS(=O)(=O)c2ccc3[nH]c(=O)[nH]c3c2)c1C,–,–,–,–,–,·
COc1cc(NC(=O)c2cc(-c3ccccc3)nc3c2cnn3C(C)C)cc(OC)c1OC,–,–,–,–,–,·
CCN(CC)CCN(C(=O)c1cc2c(ccc3ccccc32)oc1=O)c1nc2cc3c(cc2s1)OCCO3,–,·,–,–,71.1,–
CN(C)CCN(C(=O)c1cccc2ccccc12)c1nc2cc3c(cc2s1)OCO3,–,–,–,–,41.0,–
O=C(Nc1ccc(NC(=O)c2sc3ccccc3c2Cl)cc1Cl)c1ccco1,–,–,–,–,41,–
COc1ccc(Cl)cc1NC(=O)CN(C)C(=O)C12CC3CC(CC(Cl)(C3)C1)C2,–,–,–,–,–,·
Cc1cc2oc(C(=O)Nc3nonc3C)c(C)c2cc1C,–,–,–,–,20,–
CCOC(=O)c1ccc(NC(=O)CC2S/C(=N/N=C3/NC(=O)CS3)NC2=O)cc1 (stereo not drawn),–,–,–,–,23,–
SMILES,SR-BI DiI inh,CAL PDZ FP-1,CAL PDZ FP-2,SR-BI DiI-HDL act,dFosB act-1,dFosB act-2
O=C(CCC(=O)Nc1ccccc1Cl)NNC(=O)COc1ccc([N+](=O)[O-])cc1,–,·,–,–,17,–
CCN(C(=O)COC(=O)c1ccccc1NCCO)C1CCS(=O)(=O)C1 (stereo not drawn),–,–,–,–,–,·
COc1ccc(C(=O)Nc2ccc(/C(C)=N/NC(=O)c3ccncc3)cc2)cc1,–,–,–,–,40,–
Cc1cc(C)c(NC(=O)Cn2c(=O)n(Cc3ccco3)c(=O)c3ccccc32)c(C)c1,–,·,–,–,64,–
CCC1CCCCN1CCCNC(=O)C1CC(=O)N(CCc2ccccc2)C1 (stereo not drawn),–,–,–,–,–,·
Cc1ccc(OCCCCN(C)Cc2ccccc2)c(Br)c1,–,–,–,–,25,–
O=C(CSc1nnc2c(n1)[nH]c1ccc(S(=O)(=O)N3CCOCC3)cc12)Nc1ccccc1Cl,–,–,–,–,26,–
CN(CC(=O)NCCN1CCOCC1)S(=O)(=O)c1ccc(Cl)cc1,–,·,–,–,–,·
O=C(CNC(=O)c1ccc(Br)o1)Nc1cccc(-c2cnc3ccccc3n2)c1,–,–,–,–,19,–
COC1OC2COC(c3ccccc3)OC2C(OC(C)=O)C1OC(C)=O (stereo not drawn),–,–,–,–,–,·
Cc1ccc(C)c(NC(=O)C(OC(=O)c2ccc(CO)cc2)c2ccccc2)c1 (stereo not drawn),–,–,–,–,35,–
CC(C)CN1CCC(Oc2cccc(C(=O)NCCc3ccccc3)c2)CC1,–,–,–,–,–,·
c1ccc(-n2cc(CN3CCCC(CN4CCCC4)C3)c(-c3ccc4c(c3)OCO4)n2)cc1 (stereo not drawn),–,–,–,–,27.2,–
Cc1cn(-c2cc(C(=O)Nc3ccc(C)c(NC(=O)N4CCNC4=O)c3)cc(C(F)(F)F)c2)cn1,–,–,–,–,56,–
NS(=O)(=O)c1ccc(C(=O)Nc2ccc(-c3nc4cccnc4s3)cc2)cc1,–,–,–,–,43,–
COc1ccc(/C=C/C(=O)Oc2ccc(/C=N/NC(=O)c3ccncc3)cc2)cc1,·,–,–,·,22,–
NC(=O)C1CCN(c2nc(-c3cccc(N)c3)cs2)CC1,–,–,–,–,–,·
COc1ccc(N(C(=O)c2ccco2)C(C(=O)NC2CCCC2)c2cccs2)cc1 (stereo not drawn),–,–,–,–,–,·
CCc1nnc(NS(=O)(=O)c2ccc(NC(=O)/C=C/c3ccc(OC)cc3OC)cc2)s1,–,–,–,–,–,·
COc1ccccc1N(CC(=O)Nc1ccc2c(c1)OCCO2)S(=O)(=O)c1ccc(C)cc1,–,–,–,–,–,·
